High-throughput results (PubChem BioAssay)
ERAP1 HTS inh: ERAP1 (human) enzyme inhibition. 340,000 compounds, 0.15% hits. inhibition, % at 10.7 µM. recombinant ERAP1, Leu-AMC fluorescence, 60 min. Q9NZ08;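 active means mean replicate inhibition of at least 30%, or all replicates individually reaching that 30% level; inactive means mean below 30% and not every replicate reaching it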;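 further: 0% = neutral control wells and 100% = L-leucinethiol positive control wells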
DENV2 CPE: protects cells from dengue virus 2 cytopathic effect. 350,000 compounds, 1.7% hits. CPE inhibition, % at 9.99 µM. DENV2-infected cells, cytopathic effect rescue, plate reader; in the data active means CPE inhibition above about 20%, passing the limit was not always enough; inconclusive means no clear call, values can overlap the other calls; tested in BHK-21 cells;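 further: 0% = median of neutral control wells and 100% = median of positive control wells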
SIRT5 inh: sirtuin-5 (human) deacylase inhibition | 330,000 compounds, 1.1% hits | inhibition, % at 15 µM | Q9NXA8 | AID 652115 | Purified SirT5, succinyl-peptide AMC, trypsin-coupled fluorescence; in the data active means inhibition above about 15%; inconclusive means no clear call, values can overlap the other calls
Target sequence (Q9NXA8 whole entry, looked up): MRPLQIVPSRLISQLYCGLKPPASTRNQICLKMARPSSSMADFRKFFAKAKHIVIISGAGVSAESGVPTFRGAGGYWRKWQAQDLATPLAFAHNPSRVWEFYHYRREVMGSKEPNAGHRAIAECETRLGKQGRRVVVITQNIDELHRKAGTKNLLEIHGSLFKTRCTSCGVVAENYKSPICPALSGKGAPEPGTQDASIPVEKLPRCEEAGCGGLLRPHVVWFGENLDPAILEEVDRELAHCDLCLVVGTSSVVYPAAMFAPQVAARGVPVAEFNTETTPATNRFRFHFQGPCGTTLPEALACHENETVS
E-selectin induc: E-selectin induction on HUVECs. activation, % at 7.58 µM. 260,000 compounds, 0.37% hits. P16581. HUVEC E-selectin immunofluorescence imaging; normalized: neutral wells 0, TNF-alpha wells 100. AID 686992;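 active means mean E-selectin-positive cell signal at least 10% of the positive control, reached in at least 60% of replicates, without over 20% cell loss; inconclusive means no rule given, readout overlaps actives, possibly toxicity-flagged; inactive means the rest, including those meeting only one limit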
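Test system: HUVEC | Signal: Immunofluorescence imaging | Read-out: Percent E-selectin-positive cells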
PglD DTNB: inhibitors of Campylobacter jejuni PglD acetyltransferase; purified PglD enzyme, DTNB colorimetric CoA detection; inhibition, % at 12.5 µM; 360,000 compounds, 0.098% hits; AID 602405; in the data active means inhibition above about 16%, passing the limit was not always enough; inconclusive means no clear call, values can overlap the other calls
Starred values were filed as active, the others as inactive; ? = inconclusive; / = not tested or not shown. In the library only some 2.5% were active in any assay of this set; here they are far more common.

SMILES	ERAP1 HTS inh	DENV2 CPE	SIRT5 inh	E-selectin induc	PglD DTNB
CCCCCCCNC(=O)C1(CC2CC(c3ccccc3)=NO2)CCN(C(=O)OC(C)(C)C)CC1 (stereo unspecified)	-0.7	0.0	16.6*	-0.1	1.8
COc1cc(CCC(=O)Oc2ccc(C(C)=O)cc2)cc(OC)c1OC	-3.4	-3.3	-0.6	/	-8.0
CC1CCCCN1CCCNC(=O)c1c(O)nc2ccccn2c1=O (stereo unspecified)	-3.2	19.1	-8.0	1.2	-5.1
C[C@@H]1CN([C@@H](C)CO)C(=O)c2cc(-c3ccc(C#N)cc3)cnc2O[C@@H]1CN(C)CC1CCOCC1	8.8	-5.6	38.2*	-0.1	-0.9
Cc1ccc(S(=O)(=O)Nc2ccc3c(c2)C(=O)N([C@H](C)CO)C[C@@H](C)[C@H](CN(C)Cc2ccc(Cl)c(Cl)c2)OCCCC[C@H](C)O3)cc1	-2.8	2.8	18.6*	/	-3.7
Cc1nc2ccc(NC(=O)COc3cccc(F)c3)cc2s1	-0.6	/	-1.7	-0.2	/
N#Cc1ccc(C(=O)Nc2cc(-c3ccccc3)nn2-c2ccccc2)cc1	-3.1	-3.1	-1.0	0.1	-0.5
CC(C)(C)OC(=O)C(Cc1ccc(OC(C)(C)C)cc1)NC(=O)CNC(=O)OCc1ccccc1 (stereo unspecified)	0.4	76.7*	9.4	-0.5	/
C[C@@H]1CN([C@H](C)CO)C(=O)CCCn2nncc2CO[C@@H]1CN(C)C(=O)CCCN(C)C	-2.6	-0.5	-3.3	0.2	3.4
CCN(CC(=O)Nc1ccc(NC(C)=O)cc1)C(=O)Cc1c(Cl)cccc1Cl	0.5	54.8*	-0.8	-0.2	-4.0
COc1ccc(S(=O)(=O)N2CCC(C(=O)Nc3ccccc3N3CCCCC3)CC2)cc1OC	-3.8	1.9	0.5	/	5.8
CSc1cccc(NC(=O)CCCNC(=O)c2ccc(Cl)cc2)c1	51.1*	-8.1	/	0.5	3.9
COc1ccc(O[C@H]2C=C[C@@H](c3ccccc3)O[C@@H]2CO/N=C(\C)CCN2CCCCc3nc(C)c(C)cc32)cc1	-1.1	36.2*	-2.6	2.4	/
COc1ccc(CC(=O)Nc2ccc(C)c(S(=O)(=O)N3CCCCCC3)c2)cc1	-7.9	35.4*	-3.0	-0.4	-7.0
O=C(C1CCOCC1)N1CC(=O)N2[C@@H](CO)[C@H](c3ccc(C#CC4CCCC4)cc3)[C@@H]2C1	-1.9	52.4*	2.4	0.5	/
COc1ccc2c3c(n(C)c2c1)[C@H](CO)N(C(=O)C1CC1)CC31CCN(C(=O)CN(C)C)CC1	-2.1	11.0	9.8	0.0	/
Cc1ccc(C)c(Nc2ccc3nonc3c2[N+](=O)[O-])c1	-2.0	4.3	-5.4	/	-9.9
COc1ccc(N2CC(C(=O)NCCc3ccc(Cl)cc3)CC2=O)c(OC)c1 (stereo unspecified)	4.5	5.5	-2.5	/	-11.6
CCn1cnc2c1c(=O)n(CC(=O)NCC(F)(F)F)c(=O)n2Cc1ccccc1	57.9*	-2.2	-4.8	-1.8	3.5
CN1CCN(C(=O)c2cc3nc(-c4ccccc4)cc(C(F)(F)F)n3n2)CC1	/	/	/	/	5.1
CC(C)CCN1CCC(n2nccc2NC(=O)C2CCOC2)CC1 (stereo unspecified)	-2.0	1.2	-0.4	/	-1.0
O=C1CCCC(c2ccccc2)N1 (stereo unspecified)	2.1	60.2*	/	/	/
CCn1c(SCC(=O)Nc2ccc(OC)cc2)nc2nc3c(cc2c1=O)CCCC3	-2.7	4.5	16.3*	0.0	-1.9
Cc1cccc2nc(CSc3nc4ccc([N+](=O)[O-])cc4[nH]3)cn12	4.6	?	-3.6	/	-3.8
O=C(OCc1ccccc1)N1CCC2CC1c1c(Cl)cccc12 (stereo unspecified)	/	2.6	/	0.2	4.4
SMILES	ERAP1 HTS inh	DENV2 CPE	SIRT5 inh	E-selectin induc	PglD DTNB
Cn1c(C(=O)N/N=C/c2ccccc2)cc2ccccc21	-2.3	88.4*	-3.8	/	6.9
CC(O)[C@H]1CNCCN1CC1(c2ccccc2)CC1 (stereo partly specified)	-1.9	-6.4	/	1.1	7.9
C[C@@H]1CN([C@H](C)CO)C(=O)c2cc(NC(=O)Nc3ccccc3)ccc2O[C@@H]1CN(C)C(=O)Nc1ccc(C(F)(F)F)cc1	3.3	-1.1	4.2	0.4	8.8
CCn1ncc(/C=N\NC(=O)c2ccc3c(c2)c(C)c(C)n3Cc2ccccc2)c1C	/	/	/	/	3.3
OC[C@@H]1[C@H]2c3ccccc3NC[C@H]2N1CC1CCCCC1	-2.2	4.9	-1.3	0.1	-2.4
CC(C)[C@@H](C)NC(=O)N(C)C[C@@H]1OCc2ccccc2-c2ccccc2C(=O)N([C@H](C)CO)C[C@@H]1C	0.8	-0.8	-2.0	-0.5	1.7
O=c1cccc(-c2cccc3ccccc23)o1	/	-5.6	-7.0	2.6	/
O=C(N[C@H]1CC[C@@H](CCNC(=O)C2CCCC2)O[C@H]1CO)c1ccccn1	3.0	43.6*	4.2	0.0	-1.8
COc1ccc(C)cc1NC(=O)C(NCC(O)c1ccccc1)c1ccccc1 (stereo unspecified)	1.1	2.2	-1.3	51.7*	3.1
COc1ccc([N+](=O)[O-])c(C=CC(=O)c2ccccn2)c1	-1.8	14.0	/	0.2	-1.7
COc1ccc(S(=O)(=O)N(C)C[C@H]2OCCCC[C@@H](C)Oc3ccc(NS(=O)(=O)c4ccccc4)cc3C(=O)N([C@@H](C)CO)C[C@H]2C)cc1	-2.8	56.4*	9.2	/	-0.2
Cc1ccnc(NS(=O)(=O)c2ccc(NS(=O)(=O)c3cc(Cl)ccc3Cl)cc2)n1	3.6	-2.3	0.4	/	-0.5
CCC(=O)Nc1ccc2c(c1)OC[C@@H](C)N(Cc1ccccn1)C[C@@H](C)[C@H](OC)CN(C)C2=O	/	8.8	/	-0.2	17.6*
CCOc1ccc(C(=O)Nc2cccc(-n3cnnn3)c2)cc1OCC	-1.7	-5.0	-3.0	0.8	-0.1
COc1ccc(S(=O)(=O)N2CCOCC2)cc1NC(=O)/C=C/c1ccccc1	-0.2	5.2	4.1	/	-4.8
